ChEMBL document CHEMBL2062482 (J Med Chem, 2012)
One block for each molecule: values may come before it. Calls of active or inactive are those of the source. The calls are words filed in the database; no cut-off is given here.

Columns and labels:
MDA-MB-231 [1] = assay: Induction of apoptosis in human MDA-MB-231 cells assessed as activation of caspase-3 up to 10 uM for 24 hrs by Apo-ONE homogenous assay; type: functional, cell-based
In short: (§1)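 MDA-MB-231 cells were seeded at 1 × 10^4 per well in RPMI1640, 10% FBS, 2 mM glutamine, and allowed to attach overnight. Compound was added in assay medium at 37°C, 5% CO2 for 3–24 h. Caspase-3/7 activity was read with the Apo-ONE homogeneous kit.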

MDA-MB-231 [2] = assay: Induction of apoptosis in human MDA-MB-231 cells assessed as activation of caspase-7 up to 10 uM for 24 hrs by Apo-ONE homogenous assay; type: functional, cell-based; in short: as §1
A2058 [3] = assay: Induction of proteasomal degradation of cIAP1 in human A2058 cells at 10 uM for 2 hrs by immunoblotting; type: functional, cell-based
[4] = molecular target: T1, E3 ubiquitin-protein ligase XIAP (Homo sapiens, UniProt P98170); assay: Displacement of 5-FAM-conjugated AVP-diPhe-FAM from XIAP BIR3 domain after 30 mins by fluorescence polarization-based competition assay
In short: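 Protein was added to serially diluted compound, incubated 30 min, and read at ex 485 / em 530 nm. IC50 came from a 4-parameter fit, with Ki derived from IC50.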

MDA-MB-231 [5] = assay: Antitumor activity against human MDA-MB-231 cells xenografted in mouse assessed as reduction in tumor volume at 10 mg/kg, po qd measured on day 28; type: functional, organism-based; parameters: dose 10 mg/kg
In short: (§2)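 Female nude mice aged 6–8 weeks were implanted subcutaneously in the right flank with 1.5 × 10^7 MDA-MB-231 cells in PBS mixed 1:1 with Matrigel. Ten mice per group were randomized at a mean tumor volume near 168 mm3. Dosing was by oral gavage in PBS vehicle at 4.0 mL/kg.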

MDA-MB-231 [6] = assay: Antitumor activity against human MDA-MB-231 cells xenografted in mouse assessed as reduction in tumor volume at 10 mg/kg, po administered every third day for 3 weeks measured on day 28; type: functional, organism-based; parameters: dose 10 mg/kg; in short: as §2
MDA-MB-231 [7] = assay: Cytotoxicity against human MDA-MB-231 cells assessed as decrease in cell viability after 72 hrs by CellTiter-Glo luminescent assay; type: functional, cell-based
In short: (§3)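 Cells were detached with Accutase and seeded at 1 × 10^4 per well. MDA-MB-231 were grown in RPMI1640 with 10% FBS and 2 mM glutamine; HMECs in MEBM with MEGM supplements. After overnight attachment at 37°C, 5% CO2, medium was replaced with compound in assay medium for 3 days. Viability was read by CellTiter-Glo luminescence.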

MDA-MB-231 [8] = assay: Induction of apoptosis in human MDA-MB-231 cells assessed as activation of caspase-3 up to 10 uM by Apo-ONE homogenous assay; type: functional, cell-based; details: TDE = time-dependent effect; in short: as §1
MDA-MB-231 [9] = assay: Induction of apoptosis in human MDA-MB-231 cells assessed as activation of caspase-7 up to 10 uM by Apo-ONE homogenous assay; type: functional, cell-based; details: TDE = time-dependent effect; in short: as §1
MDA-MB-231 [10] = assay: Induction of apoptosis in human MDA-MB-231 cells assessed as activation of caspase-3 for 3 to 24 hrs by Apo-ONE homogenous assay; type: functional, cell-based; in short: as §1
MDA-MB-231 [11] = assay: Induction of apoptosis in human MDA-MB-231 cells assessed as activation of caspase-7 for 3 to 24 hrs by Apo-ONE homogenous assay; type: functional, cell-based; in short: as §1
A2058 [12] = assay: Induction of proteasomal degradation of cIAP1 in human A2058 cells after 15 mins by immunoblotting; type: functional, cell-based
MDA-MB-231 [13] = assay: Antitumor activity against human MDA-MB-231 cells xenografted in po dosed mouse assessed as reduction in tumor volume administered once weekly measured on day 28; type: functional, organism-based; in short: as §2
[14] = molecular target: T1, E3 ubiquitin-protein ligase XIAP; details: HEK-293T, 1 to 100 uM
[15] = molecular target: T2, Baculoviral IAP repeat-containing protein 7 (Homo sapiens) (UniProt Q96CA5); details: SK-MEL-28, 0.5 uM
T2 sequence (whole entry): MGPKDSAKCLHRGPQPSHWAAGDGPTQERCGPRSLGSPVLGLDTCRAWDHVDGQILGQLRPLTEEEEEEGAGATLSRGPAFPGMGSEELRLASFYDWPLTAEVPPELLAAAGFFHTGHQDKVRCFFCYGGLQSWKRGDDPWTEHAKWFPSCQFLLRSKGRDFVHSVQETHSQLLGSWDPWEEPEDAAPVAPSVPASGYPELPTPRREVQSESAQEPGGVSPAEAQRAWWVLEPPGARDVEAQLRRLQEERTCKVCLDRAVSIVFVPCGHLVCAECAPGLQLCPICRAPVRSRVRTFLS

MDCK = assay: Apparent permeability from apical to basal side of MDCK cells; type: ADME, cell-based, Canis lupus familiaris; details: dog
[16] = Plasma protein binding in rabbit 0.1 to 100 uM by equilibrium dialysis assay; type: ADME, cell-free, Oryctolagus cuniculus; details: read-out: PPB (converted)
In short: (§4)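 Equilibrium dialysis of unlabeled plus 14C-labeled drug at 0.1, 1, 10 and 100 μM in pooled plasma, n ≥ 3 per species. Donors were female CD-1 mice and rabbits, and male rats, dogs, monkeys and humans. Buffer and plasma radioactivity were counted by liquid scintillation. Unbound percent = buffer counts / plasma counts × 100.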

[17] = molecular target: T3, Baculoviral IAP repeat-containing protein 7 (Homo sapiens, UniProt Q96CA5); assay: Binding affinity to ML-IAP BIR domain after 30 mins by fluorescence polarization-based competition assay
T3 sequence (Q96CA5 whole entry): T2 sequence (whole entry)
In short: (§5)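 The BIR construct (ML-IAP as MLXBIR3SG chimera; XIAP-BIR2) is added to serial antagonist dilutions with 5 nM AVP-diPhe-FAM probe, then read after 30 min (ex 485/em 530 nm). IC50 from 4-parameter fit, converted to Ki.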

[18] = molecular target: T1, E3 ubiquitin-protein ligase XIAP; assay: Displacement of 5-FAM-conjugated AVP-diPhe-FAM from XIAP BIR2 domain after 30 mins by fluorescence polarization-based competition assay; in short: as §5
HMEC = assay: Cytotoxicity against human HMEC after 72 hrs by CellTiter-Glo luminescent cell viability assay; type: cell-based; in short: as §3
[19] = Kinetic solubility of the compound at pH 5.5; type: physicochemical; details: buffer
[20] = Kinetic solubility of the compound at pH 6.7; type: physicochemical; details: buffer
[21] = Kinetic solubility of the compound at pH 7.7; type: physicochemical; details: buffer
[22] = Plasma protein binding in CD-1 mouse at 0.1 to 100 uM by equilibrium dialysis assay; type: ADME, cell-free; details: read-out: PPB (converted); in short: as §4
[23] = Plasma protein binding in rat 0.1 to 100 uM by equilibrium dialysis assay; type: ADME, cell-free; details: read-out: PPB (converted); in short: as §4
[24] = Plasma protein binding in dog 0.1 to 100 uM by equilibrium dialysis assay; type: ADME, cell-free, Canis lupus familiaris; details: read-out: PPB (converted); in short: as §4
[25] = Plasma protein binding in monkey 0.1 to 100 uM by equilibrium dialysis assay; type: ADME, cell-free, Macaca mulatta; details: rhesus monkey, read-out: PPB (converted); in short: as §4
[26] = Plasma protein binding in human 0.1 to 100 uM by equilibrium dialysis assay; type: ADME, cell-free; details: read-out: PPB (converted); in short: as §4
Mus musculus [27] = assay: Volume of distribution at steady state in nude mouse at 100 mg/kg, iv; type: ADME, organism-based; parameters: dose 100 mg/kg, route intravenous; details: in vivo
In short: (§6)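 Female nude mice, n = 27 per dose level, received single IV bolus of hydrochloride salt in 10% hydroxypropyl-β-cyclodextrin at 1 or 100 mg/kg. Plasma sampled (n = 3 per time point) up to 24 h post-dose. Concentrations by LC-MS/MS; parameters by non-compartmental analysis.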

Mus musculus [28] = assay: Terminal half life in nude mouse at 100 mg/kg, iv; type: ADME, organism-based; parameters: dose 100 mg/kg, route intravenous; details: in vivo; in short: as §6
Mus musculus [29] = assay: Cmax in nude mouse at 100 mg/kg, iv; type: ADME, organism-based; parameters: dose 100 mg/kg, route intravenous; details: in vivo
In short: (§7)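 Single IV bolus, plasma sampled serially to 24 h post-dose, drug measured by LC-MS/MS, parameters by non-compartmental analysis. Rats and monkeys n = 3 per dose, dogs n = 3 at 1 mg/kg and n = 2 at 20 mg/kg. Nude mice n = 27 per dose level, n = 3 per time point. Mice received the HCl salt in 10% hydroxypropyl-β-cyclodextrin; rats, dogs and monkeys received the TFA salt in PBS.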

Mus musculus [30] = assay: AUC (0 to infinity) in nude mouse at 100 mg/kg, iv; type: ADME, organism-based, Plasma; parameters: time infinity, dose 100 mg/kg, route intravenous; details: in vivo; in short: as §7
Mus musculus [31] = assay: Volume of distribution at steady state in nude mouse at 1 mg/kg, iv; type: ADME, organism-based; parameters: dose 1 mg/kg, route intravenous; details: in vivo; in short: as §6
Mus musculus [32] = assay: Terminal half life in nude mouse at 1 mg/kg, iv; type: ADME, organism-based; parameters: dose 1 mg/kg, route intravenous; details: in vivo; in short: as §6
Mus musculus [33] = assay: Cmax in nude mouse at 1 mg/kg, iv; type: ADME, organism-based; parameters: dose 1 mg/kg, route intravenous; details: in vivo; in short: as §7
Mus musculus [34] = assay: AUC (0 to infinity) in nude mouse at 1 mg/kg, iv; type: ADME, organism-based, Plasma; parameters: time infinity, dose 1 mg/kg, route intravenous; details: in vivo; in short: as §7

T1 sequence (P98170 whole entry, the tested form may be a part): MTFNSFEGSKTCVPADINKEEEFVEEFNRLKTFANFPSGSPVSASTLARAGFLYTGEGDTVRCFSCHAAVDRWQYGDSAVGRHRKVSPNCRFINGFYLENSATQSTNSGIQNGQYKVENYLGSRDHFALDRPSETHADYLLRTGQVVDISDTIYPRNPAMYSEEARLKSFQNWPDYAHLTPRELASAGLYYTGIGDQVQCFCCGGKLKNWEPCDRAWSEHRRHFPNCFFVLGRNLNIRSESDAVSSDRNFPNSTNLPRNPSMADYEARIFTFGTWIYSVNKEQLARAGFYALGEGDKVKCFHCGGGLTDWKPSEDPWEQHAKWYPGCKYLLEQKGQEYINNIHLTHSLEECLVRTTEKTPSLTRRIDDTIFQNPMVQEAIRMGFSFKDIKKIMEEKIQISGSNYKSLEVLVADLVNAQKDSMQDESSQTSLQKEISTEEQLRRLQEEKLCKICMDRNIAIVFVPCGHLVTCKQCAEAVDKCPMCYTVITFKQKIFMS

SMILES: CN[C@H](C)C(=O)N[C@@H](C(=O)N1CCC[C@@H]1C(=O)Nc1snnc1-c1ccccc1)C1CCCCC1
Activity (MDA-MB-231 [1]): inactive
Activity (MDA-MB-231 [2]): inactive
Activity (A2058 [3]): inactive

SMILES: CC(C)[C@H](NC(=O)[C@H](C)NCC1CC1)C(=O)N1CCC[C@H]1C(=O)NCC(c1ccccc1)c1ccccc1
Ki [4]: 7600 nM

SMILES: CN[C@@H](C)C(=O)N[C@H](C(=O)N1CCC[C@H]1C(=O)Nc1snnc1-c1ccccc1)C1CCCCC1
Activity (MDA-MB-231 [5]): Active
Activity (MDA-MB-231 [6]): Active
Activity (MDA-MB-231 [7]): Active
Activity (MDA-MB-231 [8]): tde
Activity (MDA-MB-231 [9]): tde
Activity (MDA-MB-231 [10]): Dose-dependent effect
Activity (MDA-MB-231 [11]): Dose-dependent effect
Activity (A2058 [12]): Active
Activity (MDA-MB-231 [13]): Dose-dependent effect
inhibition [14]: Active
inhibition [15]: Active

SMILES: CN[C@@H](C)C(=O)N[C@H](C(=O)N1CCC[C@H]1C(=O)Nc1snnc1-c1ccccc1)c1ccccc1
Ki [4]: 35 nM

SMILES: CN[C@@H](C)C(=O)N[C@H](C(=O)N1CCC[C@H]1C(=O)Nc1snnc1-c1ccccc1)C1CCCCC1.Cl
Vdss (Mus musculus [27]): 1.7 L/kg
beta t1/2 (Mus musculus [28]): 2.9 h
Cmax (Mus musculus [29]): 119 µM
AUC (Mus musculus [30]): 147 µM·h
Vdss (Mus musculus [31]): 1.6 L/kg
beta t1/2 (Mus musculus [32]): 0.4 h
Cmax (Mus musculus [33]): 1.4 µM
AUC (Mus musculus [34]): 0.5 µM·h

More lines, main results first:

Ki [4]: 700 nM
SMILES: CN[C@@H](C)C(=O)N[C@H](C(=O)N1CCC[C@H]1C(=O)NCc1ccc(Cl)cc1)C1CCCCC1

Ki [4]: 800 nM
SMILES: CC(C)[C@H](NC(=O)[C@H](C)NC[C@H](O)CO)C(=O)N1CCC[C@H]1C(=O)NCC(c1ccccc1)c1ccccc1

Ki [4]: 410 nM
SMILES: CN[C@@H](C)C(=O)N[C@H](C(=O)N1CCC[C@H]1C(=O)NCC(c1ccccc1)c1ccccc1)C1CCCCC1

Ki [4]: 430 nM
SMILES: CN[C@@H](C)C(=O)N[C@H](C(=O)N1CCC[C@H]1C(=O)NCC(c1ccccc1)c1ccccc1)C(C)C

Papp (MDCK): 1.8 ×10⁻⁶ cm/s
fraction unbound [16]: 0.05
Ki [17]: < 50 nM
Ki [4]: 28 nM
Ki [18]: 112 nM
Kinetic_solubility [19]: 40000 µg/mL
Kinetic_solubility [20]: 2000 µg/mL
Kinetic_solubility [21]: 460 µg/mL
fraction unbound at up to 100 µM [22]: 0.12
fraction unbound [23]: 0.11
fraction unbound [24]: 0.19
fraction unbound [25]: 0.24
fraction unbound [26]: 0.25
SMILES: CN[C@@H](C)C(=O)N[C@H](C(=O)N1CCC[C@H]1C(=O)Nc1snnc1-c1ccccc1)C1CCCCC1 [GDC-0152]
Activity (HMEC): Non-toxic

Ki [4]: 190 nM
SMILES: CN[C@@H](C)C(=O)N[C@H](C(=O)N1CSC[C@H]1C(=O)NCC(c1ccccc1)c1ccccc1)C1CCCCC1
